Tests used:
[1] = target: T1, Growth factor receptor-bound protein 2 (Homo sapiens, UniProt P62993); assay: Inhibition of Grb2-SH2 domain binding to phospho-EGF receptor intracellular C-terminal domain; assay type: biochemical
How it was run: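 Phosphorylated MBP-EGFR C-terminal domain (residues 976–1210, expressed in E. coli) is immobilized on plates and incubated with GST/Grb2-SH2 in the presence of phosphopeptide or buffer. Bound SH2 is detected with rabbit anti-GST and HRP anti-rabbit antibody, using TMB substrate read at 655 nm. Inhibition is the % absorbance reduction versus no inhibitor; IC50 comes from nonlinear regression.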

[2] = target: Tyrosine-protein kinase Lck (Homo sapiens, UniProt P06239); assay: Inhibition of p56lck SH2 domain binding to biotinylated phosphopeptide
How it was run: (§1)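 Competition ELISA. Biotinylated phosphopeptide (10 ng/mL in 50 mM Tris, pH 7.5) is captured overnight at 4 °C on streptavidin-coated plates. Wells then receive GST-SH2 fusion (Grb2 3.2 ng/mL, Lck 3.2 ng/mL, p85 N-terminal 0.7 ng/mL) with varying unlabeled peptide or buffer, in TBS/0.1% Tween. Detection is rabbit anti-GST, then peroxidase anti-rabbit IgG with TMB. IC50 comes from nonlinear regression of % absorbance reduction.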

[3] = Inhibition of p85 SH2 domain binding to biotinylated phosphopeptide; how it was run: as §1
[4] = target: T1, Growth factor receptor-bound protein 2; assay: Inhibition of Grb2 SH2 domain binding to biotinylated phosphopeptide; how it was run: as §1

T1 sequence (P62993 whole entry, the tested form may be a part): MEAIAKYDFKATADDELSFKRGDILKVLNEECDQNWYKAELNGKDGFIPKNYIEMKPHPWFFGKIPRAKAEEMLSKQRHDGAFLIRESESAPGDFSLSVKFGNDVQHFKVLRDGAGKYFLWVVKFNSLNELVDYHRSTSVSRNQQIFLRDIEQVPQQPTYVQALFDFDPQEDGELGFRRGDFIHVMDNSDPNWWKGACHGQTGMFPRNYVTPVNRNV
Sequence of Tyrosine-protein kinase Lck (P06239 whole entry, the tested form may be a part): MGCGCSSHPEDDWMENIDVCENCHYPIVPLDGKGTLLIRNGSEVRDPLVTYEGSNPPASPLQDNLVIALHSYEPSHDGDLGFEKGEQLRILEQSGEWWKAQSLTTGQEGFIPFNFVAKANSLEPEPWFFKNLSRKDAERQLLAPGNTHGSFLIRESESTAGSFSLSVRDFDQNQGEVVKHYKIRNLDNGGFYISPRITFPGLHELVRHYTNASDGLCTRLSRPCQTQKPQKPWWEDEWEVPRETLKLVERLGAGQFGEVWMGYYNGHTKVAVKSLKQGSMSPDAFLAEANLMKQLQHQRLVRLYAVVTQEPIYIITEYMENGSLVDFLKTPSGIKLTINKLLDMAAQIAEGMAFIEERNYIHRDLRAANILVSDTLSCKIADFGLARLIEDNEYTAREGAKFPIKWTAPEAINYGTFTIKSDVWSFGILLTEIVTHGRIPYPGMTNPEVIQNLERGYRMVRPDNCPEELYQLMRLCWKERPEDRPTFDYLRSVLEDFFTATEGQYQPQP

## CC[C@H](C)[C@H](NC(=O)[C@@H](N)Cc1ccc(OP(=O)(OC(C)=O)OC(C)=O)cc1)C(=O)N[C@@H](CC(=O)NCCCc1ccc(Cl)cc1Cl)C(=O)O
[1]
  IC50: 1500 nM

## CC[C@H](C)[C@H](NC(=O)[C@@H](N)Cc1ccc(OP(=O)(OC(C)=O)OC(C)=O)cc1)C(=O)N[C@@H](CC(=O)NCCCc1cccc2ccccc12)C(=O)O
[2]
  IC50: > 10000 nM
[1]
  IC50: 330 nM
[3]
  IC50: > 10000 nM
[4]
  IC50: 580 nM

## CC[C@H](C)[C@H](NC(=O)[C@@H](N)Cc1ccc(OP(=O)(OC(C)=O)OC(C)=O)cc1)C(=O)N[C@@H](CC(=O)NCCCc1ccccc1)C(=O)O
[1]
  IC50: 2300 nM

## CC[C@H](C)[C@H](NC(=O)[C@@H](N)Cc1ccc(OP(=O)(OC(C)=O)OC(C)=O)cc1)C(=O)N[C@@H](CC(=O)NCC(C)C)C(=O)O
[1]
  IC50: 3200 nM

## CC[C@H](C)[C@H](NC(=O)[C@@H](N)Cc1ccc(OP(=O)(OC(C)=O)OC(C)=O)cc1)C(=O)N[C@@H](CC(=O)NCCC(C)C)C(=O)O
[1]
  IC50: 3100 nM

## CC[C@H](C)[C@H](NC(=O)[C@@H](N)Cc1ccc(OP(=O)(OC(C)=O)OC(C)=O)cc1)C(=O)N[C@@H](CC(N)=O)C(=O)O
[1]
  IC50: 8900 nM

## CCCCC(CC)CNC(=O)C[C@H](NC(=O)[C@@H](NC(=O)[C@@H](N)Cc1ccc(OP(=O)(OC(C)=O)OC(C)=O)cc1)[C@@H](C)CC)C(=O)O (stereo not given in full)
[1]
  IC50: 1600 nM

— ChEMBL document CHEMBL1131080, “Structure-based design and synthesis of high affinity tripeptide ligands of the Grb2-SH2 domain” (J Med Chem, 1998)
